This sample holds only a part of the variants without activity.
B1: tRNA (parent)
chain: GUUCCGUUGGCGUAAUGGUAACGCGUCUCCCUCCUAAGGAGAAGACUGCGGGUUCGAGUCCCGUACGGAACG

Variants of: B1
Assay: yeast fitness relative to wild type (ratio to wild type); higher = fitter; tRNA-Arg(CCU), competitive growth, 37 C, YPD
Method in brief: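 Amplicons of the tRNA-Arg(CCU) gene were sequenced, 100-nucleotide paired-end, from the start population and from each end population of a pooled yeast competition. The competition, in six parallel replicates, lasted 24 hours in YPD at 37°C. Fitness relative to wild type was calculated from changes in genotype frequencies. Genotypes had to have ≥ 100 starting reads, and estimates < 0.5 were set to 0.5.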

A21U C27U U53C and C22A A37C A69C cannot be ordered by yeast fitness: at most 0.5 for the first, at most 0.5 for the second.

Compared with A21G G25C C27G A42C A43G, A21U C33U A57U U59C C66U is higher in yeast fitness: at most 0.5 for the first, 0.538 for the second.

First: A21U C22G
Second: A21U C22U
The yeast fitness of the first is higher: 1.01 for the first, 0.546 for the second.

Going from A21G G39C C62U to A21G U59A, the yeast fitness rises from at most 0.5 to 0.835.

First: A21U C24G C29G C49U
Second: A21U C22U G25A A57C G68U A69C
The yeast fitness of the first is lower: at most 0.5 for the first, 0.599 for the second.

First: A21U A43C
Second: A21U C33G G41C
The yeast fitness of the first is higher: 0.974 for the first, at most 0.5 for the second.

A21U C24A A69C and A21U C24A A69G cannot be ordered by yeast fitness: at most 0.5 for the first, at most 0.5 for the second.

Compared with A21U U32G G51C A70G, A21G U26A A65C is higher in yeast fitness: at most 0.5 for the first, 0.527 for the second.

A21U C33U G38A A45U U53A C62U G63C and A21U C22G C33U G68A cannot be ordered by yeast fitness: at most 0.5 for the first, at most 0.5 for the second.

Going from A21U C22U G25A C49A to A21G G51A, the yeast fitness rises from at most 0.5 to 0.836.

Going from A21G G51C to A21U C30A U35C A40G, the yeast fitness falls from 0.647 to at most 0.5.

Compared with A21G G25C, A21U U32G U59C G68A is lower in yeast fitness: 1.04 for the first, at most 0.5 for the second.

A21G G25C C27G A42C and A21U U59A A69C cannot be ordered by yeast fitness: at most 0.5 for the first, at most 0.5 for the second.

Going from A21U C24A A37U G48C to C22A A37U C66U, the yeast fitness falls from 0.534 to at most 0.5.

Going from A21U U28G A69C to A21U C22U A36G C49A, the yeast fitness falls from 0.529 to at most 0.5.

Compared with A21G G23A G52C, A21U C30G is higher in yeast fitness: at most 0.5 for the first, 0.54 for the second.

Compared with A21U C27G C30A, A21U A45U G67C is higher in yeast fitness: 0.514 for the first, 0.598 for the second.

Going from C22A A40C G50C to A21U A36U C49U G52C C62A G67A, the yeast fitness falls from 0.908 to 0.616.

First: C22A A36C C55G C61A
Second: A21G U35A
The yeast fitness of the first is lower: 0.611 for the first, 0.674 for the second.

First: A21G U35C
Second: A21U C29A A36G G58A C66U
The yeast fitness of the first is higher: 0.728 for the first, at most 0.5 for the second.

First: A21U C34U A42U U64A G68U
Second: A21U G51A
The yeast fitness of the first is lower: 0.659 for the first, 0.751 for the second.

A21U G51C and A21U C30G G41A A43C C55A cannot be ordered by yeast fitness: at most 0.5 for the first, at most 0.5 for the second.

First: A21U C34U A45G G50A
Second: A21U C31U
The yeast fitness of the first is lower: at most 0.5 for the first, 0.717 for the second.

Going from A21G U28A to A21G U28C, the yeast fitness rises from 0.81 to 0.991.

Compared with A21U C49A G50C A57C C66G, A21U C22G G51C is lower in yeast fitness: 0.561 for the first, at most 0.5 for the second.

A21U C22G C60G G68A and A21U A36C G56C cannot be ordered by yeast fitness: at most 0.5 for the first, at most 0.5 for the second.

Going from A21U A40G to A21U C30U G48A G67C A69U, the yeast fitness falls from 0.633 to at most 0.5.

Going from A21U G39U A43C G63A to A21U C30G A70U, the yeast fitness rises from at most 0.5 to 0.677.

First: A21U G39C C55A A57C
Second: A21G U28C A65G
The yeast fitness of the first is lower: at most 0.5 for the first, 0.779 for the second.

First: A21G G23A G52C C61U
Second: A21G U54A
The yeast fitness of the first is lower: at most 0.5 for the first, 0.575 for the second.

Going from A21G U54G to A21G U54C, the yeast fitness rises from 0.575 to 0.937.

Compared with A21U C22G C33U, A21G G38A is higher in yeast fitness: 0.572 for the first, 0.881 for the second.

Compared with A21U A57G, A21U A57C is lower in yeast fitness: 0.882 for the first, 0.619 for the second.

A21U C34G G39A C55U and A21U G44A G56A cannot be ordered by yeast fitness: at most 0.5 for the first, at most 0.5 for the second.

A21U A45U G52A and A21G G38C A40U G44C G67A A69C cannot be ordered by yeast fitness: at most 0.5 for the first, at most 0.5 for the second.

Going from A21G U32C to A21U A36U A45U A65U A70U, the yeast fitness falls from 1.03 to 0.624.

A21U C27A G50C G52C G67C and A21U C24A C27A U32C U64A cannot be ordered by yeast fitness: at most 0.5 for the first, at most 0.5 for the second.

First: A21U C24U C27A U35C A37C A40U G67C
Second: A21U A65G
The yeast fitness of the first is lower: at most 0.5 for the first, 0.942 for the second.

A21U C27G C61U and A21G G23C U28A cannot be ordered by yeast fitness: at most 0.5 for the first, at most 0.5 for the second.

A21U C24G U47A and A21G G23A C34G A36U A57C C66U cannot be ordered by yeast fitness: at most 0.5 for the first, at most 0.5 for the second.

Compared with A21U G56C U64C, A21G G23C is higher in yeast fitness: at most 0.5 for the first, 0.676 for the second.

A21U C24A A45U C62U and A21G G25C C29A C55G G68C cannot be ordered by yeast fitness: at most 0.5 for the first, at most 0.5 for the second.

First: A21U U59G
Second: A21U U59C
The yeast fitness of the first is lower: 0.583 for the first, 0.672 for the second.

C22A A36U G68C and A21U C33U A43U C49G G50C C61U C66U cannot be ordered by yeast fitness: at most 0.5 for the first, at most 0.5 for the second.

A21G U26C C27G G48C and A21U G25A G50A G68U cannot be ordered by yeast fitness: at most 0.5 for the first, at most 0.5 for the second.

Going from A21U A37U A65C C66U to A21G U59G U64C A65U, the yeast fitness rises from at most 0.5 to 0.586.

Going from A21U C49G A69C to A21G G41A A42C A57C A69G, the yeast fitness rises from at most 0.5 to 0.686.

First: A21U A57C G67A
Second: A21U U64G A69G
The yeast fitness of the first is higher: 0.556 for the first, at most 0.5 for the second.

A21U C27G A43U and A21U C55U G68C cannot be ordered by yeast fitness: at most 0.5 for the first, at most 0.5 for the second.

Compared with A21U G50A, A21U C24U C61U C66U is lower in yeast fitness: 0.629 for the first, at most 0.5 for the second.

Compared with A21U G41A A42C U59C A69U, A21G G52C is higher in yeast fitness: at most 0.5 for the first, 0.639 for the second.

Compared with A21G G52A A57G C66G, A21G G41C is higher in yeast fitness: at most 0.5 for the first, 0.997 for the second.

Going from A21U C30A A69U to A21U C55U A65C, the yeast fitness falls from 0.815 to at most 0.5.

Going from A21G G58A to A21U C27U A37U C60G, the yeast fitness falls from 1.01 to at most 0.5.

First: A21U C46U C66A
Second: A21U G44C
The yeast fitness of the first is lower: at most 0.5 for the first, 0.769 for the second.

First: A21U U54A A70G
Second: A21G G39A A70G
The yeast fitness of the first is lower: 0.565 for the first, 0.872 for the second.

Going from A21U C27G C33G C60G to A21U A40G G67A, the yeast fitness rises from 0.52 to 0.553.

Compared with A21U C24G, A21U C24U is higher in yeast fitness: at most 0.5 for the first, 0.703 for the second.

Compared with A21U C24A, A21U C30G C61U is lower in yeast fitness: 0.578 for the first, at most 0.5 for the second.

Compared with A21G G48C A57G G63A, A21G U47A is higher in yeast fitness: at most 0.5 for the first, 0.822 for the second.

Compared with A21G U47C, A21U G51A C66A is lower in yeast fitness: 0.921 for the first, at most 0.5 for the second.

First: A21G G63C
Second: A21G G63A
The yeast fitness of the first is lower: 0.73 for the first, 0.863 for the second.

Going from A21G G44A A45U to A21U A45C, the yeast fitness falls from 0.914 to 0.913.

A21U C33U A57C and A21U C49A G50C cannot be ordered by yeast fitness: at most 0.5 for the first, at most 0.5 for the second.

Compared with A21U C31U U54G, A21U G52A is higher in yeast fitness: at most 0.5 for the first, 0.566 for the second.

Compared with A21G G25C A65G, A21G G23A G58C is lower in yeast fitness: 0.751 for the first, 0.537 for the second.

Compared with A21G U28A C30U C62A, A21U G23A A42C U59G A69C is lower in yeast fitness: 0.744 for the first, at most 0.5 for the second.

First: A21U G25A C60U
Second: A21U G38A
The yeast fitness of the first is lower: at most 0.5 for the first, 0.682 for the second.

First: A21U C22U A43C C49A
Second: A21U C29G C31G A43U G58A U59C
The yeast fitness of the first is higher: 0.595 for the first, at most 0.5 for the second.

First: A21U A37G
Second: A21U C24U G56C G63A U64C G67C
The yeast fitness of the first is higher: 0.664 for the first, at most 0.5 for the second.

Compared with A21U G25C A43G A65G, A21U U54A A69U is lower in yeast fitness: 0.609 for the first, at most 0.5 for the second.

Going from A21U U59A A70U to A21U C24U C27A A37C A40U G67C, the yeast fitness rises from 0.532 to 0.54.

A21U G25A C29A A36G C46A C55A and A21U C55G G56C cannot be ordered by yeast fitness: at most 0.5 for the first, at most 0.5 for the second.

First: A21G G23A C46A
Second: A21G G56A A65G C66U
The yeast fitness of the first is lower: 0.543 for the first, 0.638 for the second.

A21U A36C A45C G48A C55A and A21U C33U C49A C55U cannot be ordered by yeast fitness: at most 0.5 for the first, at most 0.5 for the second.

A21U G41A A42C U54G and A21U C27G C31A C46A G56C cannot be ordered by yeast fitness: at most 0.5 for the first, at most 0.5 for the second.

First: A21U G39C
Second: A21U G25C
The yeast fitness of the first is lower: 0.574 for the first, 1.08 for the second.

Going from A21U A40U A70U to A21U G41A U54C, the yeast fitness rises from 0.657 to 0.723.

Compared with A21U C29G G58A, A21U C29G G58C is higher in yeast fitness: at most 0.5 for the first, 0.502 for the second.

Compared with A21U A40C A57C A70U, A21U U64G is higher in yeast fitness: at most 0.5 for the first, 0.709 for the second.

First: A21U G23C G58U A65G G67A
Second: A21G U64C
The yeast fitness of the first is lower: at most 0.5 for the first, 0.864 for the second.

A21U C34G U64A and A21U U26A U54A A70U cannot be ordered by yeast fitness: at most 0.5 for the first, at most 0.5 for the second.

First: A21U C22A G50C G67A
Second: A21U C29G C31G A43U C60U
The yeast fitness of the first is lower: at most 0.5 for the first, 0.586 for the second.

Variant A21G U35A C55U A65G has a yeast fitness of at most 0.5.
